Key:
[1] = Selectivity index, ratio of CC50 for human MT4 cells to EC50 for HIV1 NL4.3 infected in human MT4 cells; assay type: toxicity, cell-based; settings: read-out: Ratio CC50/EC50
Summary of the method: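 Ratio CC₅₀/EC₅₀. CC₅₀ is from mock-infected MT-4 cells and EC₅₀ from HIV-1 NL4-3-infected MT-4 cells, both read by MTT at day 5 post-infection.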

[2] = target: T1, Human immunodeficiency virus type 1 reverse transcriptase (Human immunodeficiency virus 1, UniProt Q72547); test: Inhibition of HIV1 wild-type reverse transcriptase using [3H]dTTP by scintillation counting
[3] = target: Human immunodeficiency virus type 1 reverse transcriptase (Human immunodeficiency virus 1, UniProt Q72547, K103N); test: Inhibition of HIV1 wild-type reverse transcriptase K103N mutant using [3H]dTTP by scintillation counting
[4] = system: Human immunodeficiency virus 1; test: Ratio of EC50 for HIV1 harboring reverse transcriptase K103N mutant to EC50 for wild type HIV1 NL4.3; assay type: functional
Summary of the method: (§1)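 Fold change is the EC50 against the named mutant strain divided by the EC50 against wild-type HIV-1 NL4-3. […] Means of 2–3 independent experiments in triplicate.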

[5] = system: Human immunodeficiency virus 1; test: Ratio of EC50 for HIV1 harboring reverse transcriptase Y188L mutant to EC50 for wild type HIV1 NL4.3; assay type: functional; summary of the method: as §1
[6] = target: T1, Human immunodeficiency virus type 1 reverse transcriptase; test: Inhibition of HIV1 wild-type reverse transcriptase Y181I/Y181C mutant using [3H]dTTP by scintillation counting
[7] = system: Human immunodeficiency virus 1; test: Antiviral activity against HIV1 harboring reverse transcriptase Y188L mutant infected in human MT4 cells assessed as inhibition of virus-induced cell death measured after 5 days of infection by MTT method; assay type: functional, organism-based; settings: Human immunodeficiency virus 1, MT4, 120 h
Summary of the method: (§2)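 MT-4 cells infected with the named NNRTI-resistant HIV-1 RT mutant strain, in the presence of a range of compound concentrations. Viable cells counted at day 5 post-infection by tetrazolium (MTT) colorimetry. […] Mean of 2–3 independent experiments, each in triplicate.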

[8] = system: Human immunodeficiency virus 1; test: Antiviral activity against HIV1 harboring reverse transcriptase K103N/Y181C double mutant infected in human MT4 cells assessed as inhibition of virus-induced cell death measured after 5 days of infection by MTT method; assay type: functional, organism-based; settings: Human immunodeficiency virus 1, MT4, 120 h; summary of the method: as §2
[9] = system: Human immunodeficiency virus 1; test: Antiviral activity against HIV1 harboring reverse transcriptase Y181C mutant infected in human MT4 cells assessed as inhibition of virus-induced cell death measured after 5 days of infection by MTT method; assay type: functional, organism-based; settings: Human immunodeficiency virus 1, MT4, 120 h; summary of the method: as §2
[10] = system: Human immunodeficiency virus 1; test: Ratio of EC50 for HIV1 harboring reverse transcriptase K103N/Y181C double mutant to EC50 for wild type HIV1 NL4.3; assay type: functional; summary of the method: as §1
[11] = Cytotoxicity against human MT4 cells assessed as cell viability by MTT assay; assay type: cell-based
Summary of the method: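 Mock-infected MT-4 cells exposed to a range of compound concentrations. Viable cells measured by MTT colorimetry at day 5. CC₅₀ = concentration causing 50% death of non-infected cells. Means of two to three independent experiments, each in triplicate.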

[12] = system: Human immunodeficiency virus 1; test: Ratio of EC50 for HIV1 harboring reverse transcriptase Y181C mutant to EC50 for wild type HIV1 NL4.3; assay type: functional; summary of the method: as §1
[13] = system: Human immunodeficiency virus 1; test: Antiviral activity against HIV1 harboring reverse transcriptase K103N mutant infected in human MT4 cells assessed as inhibition of virus-induced cell death measured after 5 days of infection by MTT method; assay type: functional, organism-based; settings: Human immunodeficiency virus 1, MT4, 120 h; summary of the method: as §2
[14] = system: Human immunodeficiency virus 1; test: Antiviral activity against HIV1 NL4.3 infected in human MT4 cells assessed as inhibition of virus-induced cell death measured after 5 days of infection by MTT method; assay type: functional, organism-based; settings: Human immunodeficiency virus 1, NL4.3, MT4, 120 h
Summary of the method: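 Lymphoid MT-4 cells (NIH AIDS Reagent Program) infected with HIV-1 NL4-3 in the presence of varying compound concentrations. On day 5 post-infection, viable cells were counted by MTT tetrazolium colorimetry. EC₅₀ = concentration inhibiting virus-induced cell death by 50%. Means of two to three independent experiments, each in triplicate.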

[15] = system: Human immunodeficiency virus 2; test: Antiviral activity against HIV-2 ROD infected in human CEM cells assessed as protection of cells monitored by giant cell formation by microscopy; assay type: functional, organism-based; settings: Human immunodeficiency virus 2, ISOLATE ROD, CCRF-CEM
Summary of the method: (§3)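 Human CEM cultures (~3 × 10⁵ cells/mL) infected with ~100 CCID₅₀ per mL of HIV-1 IIIB or HIV-2 ROD, seeded with serial compound dilutions. Incubated 4 days at 37 °C; syncytium (giant cell) formation scored by microscopy. EC₅₀ = concentration protecting cells from viral cytopathicity by 50%. Means of two to three independent experiments, each in triplicate.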

[16] = system: Human immunodeficiency virus 1; test: Antiviral activity against HIV1 harboring reverse transcriptase […] mutant infected in human MT4 cells assessed as inhibition of virus-induced cell death measured after 5 days of infection by MTT method; assay type: functional, organism-based; settings: Human immunodeficiency virus 1, MT4, 120 h; summary of the method: as §2
[17] = target: Human immunodeficiency virus type 1 reverse transcriptase (Human immunodeficiency virus 1, UniProt Q72547, L100I); test: Inhibition of HIV1 wild-type reverse transcriptase L100I mutant using [3H]dTTP by scintillation counting
Summary of the method: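 RNA-dependent DNA polymerase activity of recombinant RT (2–4 nM) on poly(rA)/oligo(dT) 10:1 with [3H]dTTP (1 Ci/mmol). Incubation at 37 °C. Acid-insoluble radioactivity collected on GF/C filters after 5% cold TCA, counted by scintillation.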

[18] = system: Human immunodeficiency virus 1; test: Antiviral activity against HIV1 3B infected in human CEM cells assessed as protection of cells monitored by giant cell formation by microscopy; assay type: functional, organism-based; settings: Human immunodeficiency virus 1, 3B, CCRF-CEM; summary of the method: as §3
[19] = system: Human immunodeficiency virus 1; test: Ratio of EC50 for HIV1 harboring reverse transcriptase […] mutant to EC50 for wild type HIV1 NL4.3; assay type: functional; summary of the method: as §1

| SMILES | selectivity ratio [1] | IC50 [2] | IC50 [3] | Ratio EC50 [4] | Ratio EC50 [5] | IC50 [6] | EC50 [7] | EC50 [8] | EC50 [9] | Ratio EC50 [10] | CC50 [11] | Ratio EC50 [12] | EC50 [13] | EC50 [14] | EC50 [15] | EC50 [16] | IC50 [17] | EC50 [18] | Ratio EC50 [19] |
| --- | --- | --- | --- | --- | --- | --- | --- | --- | --- | --- | --- | --- | --- | --- | --- | --- | --- | --- | --- |
| Cc1cc(C)cc(S(=O)(=O)c2c(C(=O)NCc3ccc([N+](=O)[O-])cc3)[nH]c3ccc(Cl)cc23)c1 | > 25100 | 50 nM | 218 nM | 60 | >25103 | > 20000 nM | > 50200 nM | > 50200 nM | 70 nM | >25103 | > 50200 nM | 35 | 120 nM | 2 nM |  |  |  |  |  |
| Cc1cccc(CCNC(=O)c2[nH]c3ccc(Cl)cc3c2S(=O)(=O)c2cc(C)cc(C)c2)c1 | > 8380 | 190 nM | > 20000 nM | 42 |  | > 20000 nM |  | > 51900 nM | 1200 nM | >8383 | > 52000 nM | 194 | 260 nM | 6.2 nM | > 25000 nM | 31 nM | 1300 nM | 7.3 nM | 5 |
| Cc1cc(C)cc(CNC(=O)c2[nH]c3ccc(Cl)cc3c2S(=O)(=O)c2cc(C)cc(C)c2)c1 | > 12400 | 7000 nM | > 20000 nM | 43 |  | > 20000 nM |  | > 51800 nM | > 2000 nM | >12332 | > 52000 nM | >476 | 180 nM | 4.2 nM | > 2000 nM | 65 nM | 5900 nM | 28 nM | 15 |
| Cc1cc(C)cc(S(=O)(=O)c2c(C(=O)NCCc3ccccc3C)[nH]c3ccc(Cl)cc23)c1 | > 8380 | 288 nM | 12400 nM | 16 |  | > 20000 nM |  | > 51900 nM |  | >8383 | > 52000 nM |  | 100 nM |  | > 10000 nM | 20 nM | 200 nM | 9.1 nM | 3.2 |
| Cc1ccc(CNC(=O)c2[nH]c3ccc(Cl)cc3c2S(=O)(=O)c2cc(C)cc(C)c2)cc1 | 10100 | 50 nM | > 20000 nM | 183 | >10105 | > 20000 nM | > 21200 nM | > 21200 nM | 215 nM | >10105 | 21200 nM | 103 | 385 nM | 2.1 nM |  |  |  |  |  |
| Cc1cc(C)cc(S(=O)(=O)c2c(C(=O)NCCc3cccc(Cl)c3)[nH]c3ccc(Cl)cc23)c1 | 7270 | 83 nM | 5940 nM | 45 |  | > 20000 nM |  | 29100 nM | 870 nM | 7274 | 29100 nM | 218 | 180 nM | 4 nM | > 10000 nM | 31 nM | 10 nM | 11 nM | 7.8 |
| Cc1cc(C)cc(S(=O)(=O)c2c(C(=O)NCCc3ccc(Cl)cc3)[nH]c3ccc(Cl)cc23)c1 | 602 | 89 nM | 60 nM | >=37 |  | > 20000 nM |  | 32400 nM | 1700 nM | 602 | 32400 nM | 36 | ≥ 2000 nM | 53.8 nM | > 10000 nM | 190 nM | 960 nM | 68 nM | 3.5 |
| Cc1cc(C)cc(S(=O)(=O)c2c(C(=O)NCCc3ccccc3Cl)[nH]c3ccc(Cl)cc23)c1 | 11200 | 131 nM | 3140 nM | 9.3 |  | > 20000 nM |  | 45000 nM | 250 nM | 11243 | 45000 nM | 63 | 37 nM | 4 nM | > 10000 nM | 24 nM | 270 nM | 9.4 nM | 6 |
| Cc1cc(C)cc(S(=O)(=O)c2c(C(=O)NCc3ccc(Cl)cc3)[nH]c3ccc(Cl)cc23)c1 | > 6260 | 57 nM | 7500 nM | 13 | >6255 | > 20000 nM | > 51300 nM | > 51300 nM | 451 nM | >6255 | > 51300 nM | 55 | 103 nM | 8.2 nM |  |  |  |  |  |
